Tests used:
[1] = target: T1, Adrenergic receptor alpha-1 (Rattus norvegicus, UniProt P15823+P23944+P43140); test: The compound was tested for binding affinity against Alpha-1 adrenergic receptor from rat using [3H]prazosin as radioligand; assay type: protein assay
T1 sequence (P15823 whole entry): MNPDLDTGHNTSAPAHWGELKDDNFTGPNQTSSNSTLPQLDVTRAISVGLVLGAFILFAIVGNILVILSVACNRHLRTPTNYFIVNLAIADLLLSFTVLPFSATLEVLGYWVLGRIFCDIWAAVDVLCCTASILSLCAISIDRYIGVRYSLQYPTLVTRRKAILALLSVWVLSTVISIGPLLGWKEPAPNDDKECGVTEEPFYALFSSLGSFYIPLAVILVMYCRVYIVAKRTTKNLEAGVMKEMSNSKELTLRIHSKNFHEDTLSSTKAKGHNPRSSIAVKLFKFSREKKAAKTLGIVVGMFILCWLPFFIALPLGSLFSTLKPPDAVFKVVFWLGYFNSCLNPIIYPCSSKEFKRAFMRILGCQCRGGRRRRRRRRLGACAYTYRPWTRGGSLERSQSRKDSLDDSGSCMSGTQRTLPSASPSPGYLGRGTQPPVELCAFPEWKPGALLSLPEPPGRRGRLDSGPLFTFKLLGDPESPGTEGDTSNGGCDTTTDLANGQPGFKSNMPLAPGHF
T1 sequence (P23944 whole entry): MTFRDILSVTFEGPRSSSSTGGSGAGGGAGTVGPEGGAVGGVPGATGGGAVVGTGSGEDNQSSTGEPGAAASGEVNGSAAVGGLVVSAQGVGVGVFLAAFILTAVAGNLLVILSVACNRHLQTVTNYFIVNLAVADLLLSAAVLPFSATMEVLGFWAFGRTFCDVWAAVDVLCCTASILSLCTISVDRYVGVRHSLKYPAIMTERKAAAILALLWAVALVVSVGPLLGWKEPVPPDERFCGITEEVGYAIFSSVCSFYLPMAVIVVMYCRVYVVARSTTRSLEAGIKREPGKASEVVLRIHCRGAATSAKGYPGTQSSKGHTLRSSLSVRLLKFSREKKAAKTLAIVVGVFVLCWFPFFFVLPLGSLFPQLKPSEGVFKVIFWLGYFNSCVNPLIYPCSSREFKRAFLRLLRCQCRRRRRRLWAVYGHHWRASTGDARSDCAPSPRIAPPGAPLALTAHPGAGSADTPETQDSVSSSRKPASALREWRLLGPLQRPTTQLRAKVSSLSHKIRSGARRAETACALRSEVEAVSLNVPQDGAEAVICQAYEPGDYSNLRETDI
T1 sequence (P43140 whole entry): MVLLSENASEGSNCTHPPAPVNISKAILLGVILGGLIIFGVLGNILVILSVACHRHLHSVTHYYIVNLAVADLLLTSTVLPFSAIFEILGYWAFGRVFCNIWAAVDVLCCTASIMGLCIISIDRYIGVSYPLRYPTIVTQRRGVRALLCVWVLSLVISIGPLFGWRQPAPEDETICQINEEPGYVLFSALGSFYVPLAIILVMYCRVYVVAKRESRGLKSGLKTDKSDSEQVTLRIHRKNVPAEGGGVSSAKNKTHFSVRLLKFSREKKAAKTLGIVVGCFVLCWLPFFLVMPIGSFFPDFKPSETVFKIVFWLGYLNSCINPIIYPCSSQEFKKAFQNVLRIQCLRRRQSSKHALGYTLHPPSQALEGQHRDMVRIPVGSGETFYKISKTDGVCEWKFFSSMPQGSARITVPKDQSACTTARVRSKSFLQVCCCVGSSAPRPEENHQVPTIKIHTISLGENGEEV
In short: (§1)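 Rat cortical membranes (Sprague–Dawley, triple-washed; 200 μg protein) incubated with 0.8 nM [3H]prazosin in 140 mM NaCl/5 mM MgCl2/50 mM Tris-HCl pH 7.4, 60 min at room temperature. Nine concentrations in duplicate, 1% DMSO final. Nonspecific binding defined by 10 μM phentolamine.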

D(2) dopamine receptor = D(2) dopamine receptor (Rattus norvegicus, UniProt P61169); test: Binding affinity against Dopamine receptor D2 from rat using [3H]raclopride as radioligand
In short: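 Washed Sprague–Dawley rat striatal membranes (200 μg protein) incubated with 3 nM [3H]raclopride in 120 mM NaCl/5 mM KCl/50 mM Tris-HCl pH 7.4, 60 min at room temperature. Nine concentrations in duplicate, 1% DMSO final. Nonspecific binding with 300 μM sulpiride.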

[2] = target: T2, Glutamate NMDA receptor; Grin1/Grin2a (Rattus norvegicus, UniProt P35439+Q00959); test: Antagonistic activity against rat N-methyl-D-aspartate glutamate receptor 1/2A, expressed in Xenopus oocytes; assay type: functional, cell-based, Oocyte
In short: (§2)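 Two-electrode voltage clamp at -70 mV in nominally Ca2+-free Ringer (NaCl 115, KCl 2, BaCl2 1.8, HEPES 5 mM, pH 7.4). Drugs are given by bath perfusion at 7–10 mL/min, with final DMSO 0.1–1%. Inhibition of NMDA responses is measured, and IC50 is fitted from partial 3–5 point concentration–inhibition curves with a free residual minimum. Mean ± SEM, n as reported.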

[3] = target: T3, Glutamate NMDA receptor; Grin1/Grin2b (Rattus norvegicus, UniProt P35439+Q00960); test: Antagonistic activity against rat N-methyl-D-aspartate glutamate receptor 1/2B expressed in Xenopus oocytes; assay type: functional, cell-based, Oocyte
In short: (§3)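 Cloned NR1A/2B receptors in oocytes, recorded by two-electrode voltage clamp at -70 mV in nominally Ca2+-free Ringer (pH 7.4). Drugs are bath perfused, with final DMSO 0.1–1%. IC50 for inhibition of NMDA responses is fitted from partial 3–5 point curves, with the residual fractional response ('min') fixed at 0.15. Mean ± SEM.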

[4] = target: T4, Glutamate NMDA receptor; Grin1/Grin2c (Rattus norvegicus, UniProt P35439+Q00961); test: Antagonistic activity against rat N-methyl-D-aspartate glutamate receptor 1/2C expressed in Xenopus oocytes; assay type: functional, cell-based, Oocyte; in short: as §2
[5] = target: T3, Glutamate NMDA receptor; Grin1/Grin2b; test: Antagonistic activity against rat NR1A/2B receptor expressed in Xenopus oocytes; assay type: functional, cell-based, Oocyte; in short: as §3
[6] = target: T4, Glutamate NMDA receptor; Grin1/Grin2c; test: The compound was tested for antagonistic activity against rat NR1A/2C receptor expressed in Xenopus oocytes; assay type: functional, cell-based, Oocyte
In short: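 Drugs are given by bath perfusion at 7–10 mL/min, with final DMSO 0.1–1%. Inhibition of NMDA responses is measured, and IC50 is fitted from partial 3–5 point concentration–inhibition curves with a free residual minimum. Mean ± SEM, n as reported.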

[7] = target: T2, Glutamate NMDA receptor; Grin1/Grin2a; test: Antagonistic activity against rat NR1A/2A receptor, expressed in Xenopus oocytes; assay type: functional, cell-based, Oocyte; in short: as §2
[8] = target: T1, Adrenergic receptor alpha-1; test: Binding affinity against alpha-1 adrenergic receptor from rat using [3H]-prazosin as radioligand; assay type: protein assay; in short: as §1

T2 sequence (Q00959 whole entry, other chains not shown, the tested form may be a part): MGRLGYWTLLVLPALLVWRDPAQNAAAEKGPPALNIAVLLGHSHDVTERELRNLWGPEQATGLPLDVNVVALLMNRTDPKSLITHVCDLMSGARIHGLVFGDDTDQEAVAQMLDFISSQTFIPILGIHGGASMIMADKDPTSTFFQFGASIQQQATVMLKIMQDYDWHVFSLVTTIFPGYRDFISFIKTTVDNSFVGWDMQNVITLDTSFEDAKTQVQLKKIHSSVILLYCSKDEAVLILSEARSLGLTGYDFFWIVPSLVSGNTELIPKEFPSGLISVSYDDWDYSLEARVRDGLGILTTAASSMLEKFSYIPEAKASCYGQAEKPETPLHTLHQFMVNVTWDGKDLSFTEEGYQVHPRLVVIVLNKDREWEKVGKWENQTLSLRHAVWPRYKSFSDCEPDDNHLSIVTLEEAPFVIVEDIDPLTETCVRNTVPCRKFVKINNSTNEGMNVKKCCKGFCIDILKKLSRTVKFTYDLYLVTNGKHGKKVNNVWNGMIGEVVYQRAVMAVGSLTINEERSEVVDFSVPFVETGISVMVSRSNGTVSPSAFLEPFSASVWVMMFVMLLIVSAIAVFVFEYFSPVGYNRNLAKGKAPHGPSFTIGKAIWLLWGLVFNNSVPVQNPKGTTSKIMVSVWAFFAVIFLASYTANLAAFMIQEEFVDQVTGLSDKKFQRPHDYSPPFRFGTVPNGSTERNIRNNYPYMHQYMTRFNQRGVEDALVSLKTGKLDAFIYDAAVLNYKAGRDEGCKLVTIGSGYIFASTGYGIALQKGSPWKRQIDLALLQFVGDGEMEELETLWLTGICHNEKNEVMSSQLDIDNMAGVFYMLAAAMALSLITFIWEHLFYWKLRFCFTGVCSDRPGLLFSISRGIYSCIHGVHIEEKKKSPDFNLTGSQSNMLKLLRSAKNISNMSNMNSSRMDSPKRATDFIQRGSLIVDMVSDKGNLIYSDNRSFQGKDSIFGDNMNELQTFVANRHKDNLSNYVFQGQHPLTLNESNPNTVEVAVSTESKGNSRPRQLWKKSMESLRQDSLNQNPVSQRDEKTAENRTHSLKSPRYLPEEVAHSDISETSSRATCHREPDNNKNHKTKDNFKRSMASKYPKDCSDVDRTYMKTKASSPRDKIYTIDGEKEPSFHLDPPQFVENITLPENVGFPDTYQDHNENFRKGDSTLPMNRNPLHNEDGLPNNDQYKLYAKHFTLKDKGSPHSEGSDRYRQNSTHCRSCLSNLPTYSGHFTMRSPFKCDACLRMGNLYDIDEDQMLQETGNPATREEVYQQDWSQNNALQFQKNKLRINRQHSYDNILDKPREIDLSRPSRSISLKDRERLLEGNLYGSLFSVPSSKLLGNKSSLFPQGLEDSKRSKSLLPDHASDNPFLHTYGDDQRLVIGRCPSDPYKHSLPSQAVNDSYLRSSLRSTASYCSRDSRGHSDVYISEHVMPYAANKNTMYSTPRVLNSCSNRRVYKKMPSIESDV
T4 sequence (Q00961 whole entry, other chains not shown): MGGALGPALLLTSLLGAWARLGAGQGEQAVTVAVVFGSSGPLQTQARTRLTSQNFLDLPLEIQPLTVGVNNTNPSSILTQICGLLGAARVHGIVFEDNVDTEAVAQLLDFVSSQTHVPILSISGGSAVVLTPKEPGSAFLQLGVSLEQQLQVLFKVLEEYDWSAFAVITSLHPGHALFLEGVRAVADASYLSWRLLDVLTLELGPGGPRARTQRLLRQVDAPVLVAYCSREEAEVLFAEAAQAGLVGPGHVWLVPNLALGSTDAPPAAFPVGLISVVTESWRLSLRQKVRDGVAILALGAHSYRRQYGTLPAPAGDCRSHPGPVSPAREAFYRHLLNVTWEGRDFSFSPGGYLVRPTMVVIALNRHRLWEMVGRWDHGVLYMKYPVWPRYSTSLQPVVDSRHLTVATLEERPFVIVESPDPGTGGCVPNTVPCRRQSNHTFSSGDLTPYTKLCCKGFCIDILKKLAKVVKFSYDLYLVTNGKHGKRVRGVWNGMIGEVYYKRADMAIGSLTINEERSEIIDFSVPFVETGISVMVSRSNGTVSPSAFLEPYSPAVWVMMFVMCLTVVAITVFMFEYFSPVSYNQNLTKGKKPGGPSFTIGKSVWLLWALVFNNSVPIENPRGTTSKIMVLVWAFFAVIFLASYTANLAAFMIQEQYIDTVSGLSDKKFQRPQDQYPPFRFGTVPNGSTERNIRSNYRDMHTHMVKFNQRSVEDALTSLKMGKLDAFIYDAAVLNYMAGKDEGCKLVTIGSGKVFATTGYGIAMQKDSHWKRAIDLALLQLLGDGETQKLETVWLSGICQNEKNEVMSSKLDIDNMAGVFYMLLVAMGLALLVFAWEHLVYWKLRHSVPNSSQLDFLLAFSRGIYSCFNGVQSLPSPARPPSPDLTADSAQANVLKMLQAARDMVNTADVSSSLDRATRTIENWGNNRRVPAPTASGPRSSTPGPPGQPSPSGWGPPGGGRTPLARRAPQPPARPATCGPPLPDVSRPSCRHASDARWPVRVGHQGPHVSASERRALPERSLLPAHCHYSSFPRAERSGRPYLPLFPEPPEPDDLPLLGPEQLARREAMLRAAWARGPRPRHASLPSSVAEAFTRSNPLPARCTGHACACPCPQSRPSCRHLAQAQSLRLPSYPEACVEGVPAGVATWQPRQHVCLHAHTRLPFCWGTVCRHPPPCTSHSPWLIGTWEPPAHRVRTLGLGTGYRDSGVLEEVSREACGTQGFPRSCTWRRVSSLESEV
Sequence of D(2) dopamine receptor (P61169 whole entry): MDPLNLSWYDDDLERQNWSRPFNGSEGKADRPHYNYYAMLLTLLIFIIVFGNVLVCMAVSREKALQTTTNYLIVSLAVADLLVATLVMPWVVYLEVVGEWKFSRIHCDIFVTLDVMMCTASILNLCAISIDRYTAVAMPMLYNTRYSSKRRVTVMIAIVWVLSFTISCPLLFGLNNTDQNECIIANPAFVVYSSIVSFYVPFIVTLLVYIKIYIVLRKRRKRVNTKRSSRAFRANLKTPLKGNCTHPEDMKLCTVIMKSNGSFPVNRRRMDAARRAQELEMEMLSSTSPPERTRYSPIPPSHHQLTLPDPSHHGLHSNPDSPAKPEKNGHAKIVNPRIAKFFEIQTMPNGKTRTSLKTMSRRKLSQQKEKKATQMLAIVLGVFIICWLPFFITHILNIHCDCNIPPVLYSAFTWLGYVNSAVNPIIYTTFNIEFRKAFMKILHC
T3 sequence (Q00960 whole entry, other chains not shown, the tested form may be a part): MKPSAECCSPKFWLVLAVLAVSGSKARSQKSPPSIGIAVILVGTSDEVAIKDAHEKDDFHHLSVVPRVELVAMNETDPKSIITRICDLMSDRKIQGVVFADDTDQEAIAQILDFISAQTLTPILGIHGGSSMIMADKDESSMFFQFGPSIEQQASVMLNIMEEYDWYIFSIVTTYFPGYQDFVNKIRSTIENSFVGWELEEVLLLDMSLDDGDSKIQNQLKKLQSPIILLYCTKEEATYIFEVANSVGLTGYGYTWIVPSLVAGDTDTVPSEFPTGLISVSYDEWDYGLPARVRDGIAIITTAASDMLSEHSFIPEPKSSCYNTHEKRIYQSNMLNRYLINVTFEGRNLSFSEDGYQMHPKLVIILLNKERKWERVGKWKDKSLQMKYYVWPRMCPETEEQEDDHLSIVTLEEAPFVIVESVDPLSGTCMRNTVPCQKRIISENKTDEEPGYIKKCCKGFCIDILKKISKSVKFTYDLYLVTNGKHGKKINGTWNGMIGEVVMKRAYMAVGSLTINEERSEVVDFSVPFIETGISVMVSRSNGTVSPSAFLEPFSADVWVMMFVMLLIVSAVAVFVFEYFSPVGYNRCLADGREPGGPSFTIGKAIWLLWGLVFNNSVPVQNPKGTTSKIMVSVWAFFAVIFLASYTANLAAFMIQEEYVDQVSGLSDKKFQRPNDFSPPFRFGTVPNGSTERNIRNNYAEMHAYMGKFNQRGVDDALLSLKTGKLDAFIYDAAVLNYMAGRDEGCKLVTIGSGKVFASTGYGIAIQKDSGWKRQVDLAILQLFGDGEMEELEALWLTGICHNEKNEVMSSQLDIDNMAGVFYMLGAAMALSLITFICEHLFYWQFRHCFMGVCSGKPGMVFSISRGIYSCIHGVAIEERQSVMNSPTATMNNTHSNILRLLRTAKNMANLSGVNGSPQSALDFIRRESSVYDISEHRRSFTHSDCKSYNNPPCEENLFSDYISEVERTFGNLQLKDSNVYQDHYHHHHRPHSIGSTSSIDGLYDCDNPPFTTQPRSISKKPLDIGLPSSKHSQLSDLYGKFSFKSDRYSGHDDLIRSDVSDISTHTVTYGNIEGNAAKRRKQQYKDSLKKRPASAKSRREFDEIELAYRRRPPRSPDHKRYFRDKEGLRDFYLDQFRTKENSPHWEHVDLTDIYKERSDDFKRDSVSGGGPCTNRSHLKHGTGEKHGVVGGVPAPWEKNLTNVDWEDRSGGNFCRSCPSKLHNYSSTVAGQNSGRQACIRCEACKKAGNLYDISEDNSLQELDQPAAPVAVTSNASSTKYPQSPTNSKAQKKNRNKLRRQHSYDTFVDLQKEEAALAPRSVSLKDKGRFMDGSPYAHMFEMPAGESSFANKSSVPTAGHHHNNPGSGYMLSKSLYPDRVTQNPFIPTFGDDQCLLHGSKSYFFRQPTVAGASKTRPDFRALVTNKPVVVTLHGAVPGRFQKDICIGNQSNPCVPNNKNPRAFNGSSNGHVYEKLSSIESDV

SMILES | IC50 [1] | IC50 (D(2) dopamine receptor) | IC50 [2] | IC50 [3] | IC50 [4] | IC50 [5] | IC50 [6] | IC50 [7] | IC50 [8]
CNc1ccc(C#CCCN2CCC(Cc3ccccc3)CC2)cc1 | 1 µM | 0.3 µM | 84 µM | 0.46 µM | > 100 µM |  |  |  | 
O=[N+]([O-])c1ccc(C#CCCN2CCC(Cc3ccccc3)CC2)cc1 |  |  |  |  |  |  | > 100 µM | > 100 µM | 
CC(=O)Nc1ccc(C#CCN2CCC(Cc3ccccc3)CC2)cc1 |  |  | 56 µM | 13 µM | > 100 µM |  |  |  | 
Clc1cccc(C#CCCN2CCC(Cc3ccccc3)CC2)c1 |  |  |  |  |  | 3.8 µM | > 100 µM | > 100 µM | 
CS(=O)(=O)Nc1ccc(C#CCN2CCC(Cc3ccccc3)CC2)cc1 | 2.2 µM | 12 µM | > 100 µM | 0.15 µM | > 100 µM |  |  |  | 
NCc1cccc(C#CCCN2CCC(Cc3ccccc3)CC2)c1 | 0.8 µM | 0.3 µM |  | 0.52 µM | > 100 µM |  |  |  | 
Nc1ccccc1C#CCCN1CCC(Cc2ccccc2)CC1 |  |  |  |  |  | 1.1 µM | > 100 µM | 70 µM | 
COc1ccc(C#CCCN2CCC(Cc3ccccc3)CC2)cc1 |  |  |  |  |  | 2.6 µM | > 100 µM | > 100 µM | 
Nc1cccc(C#CCCN2CCC(Cc3ccccc3)CC2)c1 |  |  |  |  |  | 1.1 µM | > 100 µM | > 100 µM | 
CS(=O)(=O)Nc1ccc(C#CCCCN2CCC(Cc3ccccc3)CC2)cc1 | 1.1 µM | 2.3 µM | > 100 µM | 0.28 µM | > 100 µM |  |  |  | 

Results, then the compound that gave them:

IC50 [1] | IC50 (D(2) dopamine receptor) | IC50 [2] | IC50 [3] | IC50 [4] | IC50 [5] | IC50 [6] | IC50 [7] | IC50 [8] | SMILES
 |  |  |  |  | 2.7 µM | > 100 µM | > 100 µM |  | Fc1ccc(C#CCCN2CCC(Cc3ccccc3)CC2)cc1
 | 1.1 µM |  |  |  | 0.19 µM | > 100 µM | > 100 µM | 1 µM | Nc1ccc(C#CCCN2CCC(Cc3ccccc3)CC2)cc1N
 | 15 µM |  |  |  | 0.83 µM |  | > 100 µM | 63 µM | Nc1ccc(C#CCCN2CCC(O)(Cc3ccccc3)CC2)cc1
 | 7.9 µM |  |  |  | 0.65 µM | > 100 µM | 29 µM | 31 µM | Nc1ccc(C#CCCN2CCC(O)(Cc3ccc(F)cc3)CC2)cc1
 |  |  |  |  |  | > 100 µM | > 100 µM |  | Nc1ccc(C#CCN2CCC(Cc3ccccc3)CC2)cc1
 |  |  |  |  | 4.2 µM | > 100 µM | 42 µM |  | Cc1ccc(C#CCCN2CCC(Cc3ccccc3)CC2)cc1

Reference: ChEMBL document CHEMBL1132273, “Subtype-selective N-methyl-D-aspartate receptor antagonists: synthesis and biological evaluation of 1-(arylalkynyl)-4-benzylpiperidines” (J Med Chem, 1999)
